Data as given in ChEMBL document CHEMBL5724801, “EUbOPEN Chemogenomics Library - Multiplex” (2024).
Where “and” joins values, the source holds several entries; their conditions need not be identical. Equal entries are not always repeated.

Tested on: U2OS
Assay: Multiplex assay against U2OS
Type: toxicity, cell-based
Conditions: human
Procedure, shortened: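 With compound added, live cells were imaged on a CQ1 microscope at 37°C and 5% CO2; staining with Hoechst33342, BioTracker Green Microtubule Cytoskeleton Dye, MitoTracker Red and Annexin V Alexa Fluor 680 had been done at seeding. The CellPathfinder machine-learning gating scheme split cells into Hoechst high-intensity objects or normal cells, normal cells into healthy, pyknosed or fragmented nuclei, and pyknosed cells into mitotic or apoptotic. The tubulin, mitochondrial-mass and membrane-permeability phenotypes are per cents of healthy-nucleus cells.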

[1] = 12 h, 1 µM, compound concentration 1 uM
[2] = 12 h, 10 µM, compound concentration 10 uM
[3] = 24 h, 1 µM, compound concentration 1 uM
[4] = 24 h, 10 µM, compound concentration 10 uM
[5] = 48 h, 1 µM, compound concentration 1 uM
[6] = 48 h, 10 µM, compound concentration 10 uM

## CC[C@H](Nc1ncnc2[nH]cnc12)c1nc2cccc(F)c2c(=O)n1-c1ccccc1 [IDELALISIB]
[1]
  Population Apoptotic (%): 50% and 55%
  Population Fragmented Nuclei (%): 1.02% and 4.85%
  Population Healthy Nuclei (%): 88.24% and 85.44%
  Population Hoechst High Intensity Objects (%): 0%
  Population Membrane Permeable-Phenotype (%): 1.45% and 1.7%
  Population Mitochondria Different-Phenotype (%): 0.29% and 7.39%
  Population Mitotic Cells (%): 50% and 45%
  Population Normal (%): 100%
  Population Pyknosed Nuclei (%): 10.74% and 9.71%
  Population Tubulin-Different-Phenotype (%): 3.19% and 1.14%
  Total Cell Count: 391 and 206
[2]
  Population Apoptotic (%): 33.33% and 37.5%
  Population Fragmented Nuclei (%): 1.17% and 2.76%
  Population Healthy Nuclei (%): 86.55% and 75.17%
  Population Hoechst High Intensity Objects (%): 0%
  Population Membrane Permeable-Phenotype (%): 10.47% and 14.68%
  Population Mitotic Cells (%): 66.67% and 62.5%
  Population Normal (%): 100%
  Population Pyknosed Nuclei (%): 12.28% and 22.07%
  Total Cell Count: 342 and 145
[3]
  Population Apoptotic (%): 46.94% and 30.77%
  Population Fragmented Nuclei (%): 1.87% and 2.83%
  Population Healthy Nuclei (%): 88.97% and 86.64%
  Population Hoechst High Intensity Objects (%): 0% and 0.4%
  Population Membrane Permeable-Phenotype (%): 0.84% and 2.34%
  Population Mitochondria Different-Phenotype (%): 0.21% and 5.14%
  Population Mitotic Cells (%): 53.06% and 69.23%
  Population Normal (%): 100% and 99.6%
  Population Pyknosed Nuclei (%): 9.16% and 10.53%
  Population Tubulin-Different-Phenotype (%): 1.68% and 0.47%
  Total Cell Count: 535 and 248
[4]
  Population Apoptotic (%): 44.64% and 41.38%
  Population Fragmented Nuclei (%): 2.79% and 2.6%
  Population Healthy Nuclei (%): 84.19% and 78.57%
  Population Hoechst High Intensity Objects (%): 0%
  Population Membrane Permeable-Phenotype (%): 7.73% and 14.88%
  Population Mitotic Cells (%): 55.36% and 58.62%
  Population Normal (%): 100%
  Population Pyknosed Nuclei (%): 13.02% and 18.83%
  Population Tubulin-Different-Phenotype (%): 12.15% and 4.13%
  Total Cell Count: 430 and 154
[5]
  Population Apoptotic (%): 46.67% and 39.53%
  Population Fragmented Nuclei (%): 2.53% and 4.9%
  Population Healthy Nuclei (%): 87.97% and 84.56%
  Population Hoechst High Intensity Objects (%): 0%
  Population Membrane Permeable-Phenotype (%): 0.84% and 3.48%
  Population Mitochondria Different-Phenotype (%): 0.12% and 3.48%
  Population Mitotic Cells (%): 53.33% and 60.47%
  Population Normal (%): 100%
  Population Pyknosed Nuclei (%): 9.49% and 10.54%
  Population Tubulin-Different-Phenotype (%): 1.08% and 1.16%
  Total Cell Count: 948 and 408
[6]
  Population Apoptotic (%): 55.68% and 62.86%
  Population Fragmented Nuclei (%): 2.47% and 5.05%
  Population Healthy Nuclei (%): 84.72% and 78.9%
  Population Hoechst High Intensity Objects (%): 0%
  Population Membrane Permeable-Phenotype (%): 3.78% and 8.72%
  Population Mitotic Cells (%): 44.32% and 37.14%
  Population Normal (%): 100%
  Population Pyknosed Nuclei (%): 12.81% and 16.06%
  Population Tubulin-Different-Phenotype (%): 5.33% and 5.23%

## O=S(=O)(c1ccccc1)c1cnc2c(N3CCNCC3)cccc2c1 [INTEPIRDINE]
[1]
  Population Apoptotic (%): 76% and 70%
  Population Fragmented Nuclei (%): 23% and 17%
  Population Healthy Nuclei (%): 68% and 71%
  Population Hoechst High Intensity Objects (%): 1% and 0%
  Population Membrane Permeable-Phenotype (%): 6% and 7%
  Population Mitochondria Different-Phenotype (%): 3% and 6%
  Population Mitotic Cells (%): 23% and 30%
  Population Normal (%): 98% and 100%
  Population Pyknosed Nuclei (%): 7% and 11%
  Population Tubulin-Different-Phenotype (%): 4% and 7%
[2]
  Population Apoptotic (%): 58% and 85%
  Population Fragmented Nuclei (%): 25% and 10%
  Population Healthy Nuclei (%): 61% and 79%
  Population Hoechst High Intensity Objects (%): 3% and 2%
  Population Membrane Permeable-Phenotype (%): 23% and 12%
  Population Mitochondria Different-Phenotype (%): 11% and 13%
  Population Mitotic Cells (%): 41% and 14%
  Population Normal (%): 96% and 97%
  Population Pyknosed Nuclei (%): 12% and 10%
  Population Tubulin-Different-Phenotype (%): 14% and 10%
  Total Cell Count: 204 and 139
[3]
  Population Apoptotic (%): 80% and 69%
  Population Fragmented Nuclei (%): 22% and 14%
  Population Healthy Nuclei (%): 67% and 73%
  Population Hoechst High Intensity Objects (%): 2% and 0%
  Population Membrane Permeable-Phenotype (%): 7% and 3%
  Population Mitochondria Different-Phenotype (%): 2% and 3%
  Population Mitotic Cells (%): 19% and 30%
  Population Normal (%): 97% and 99%
  Population Pyknosed Nuclei (%): 9% and 12%
  Population Tubulin-Different-Phenotype (%): 4% and 1%
  Total Cell Count: 319 and 108
[4]
  Population Apoptotic (%): 72% and 77%
  Population Fragmented Nuclei (%): 23% and 10%
  Population Healthy Nuclei (%): 60% and 77%
  Population Hoechst High Intensity Objects (%): 3% and 0%
  Population Membrane Permeable-Phenotype (%): 17% and 10%
  Population Mitochondria Different-Phenotype (%): 14% and 17%
  Population Mitotic Cells (%): 27% and 22%
  Population Normal (%): 96% and 99%
  Population Pyknosed Nuclei (%): 16% and 11%
  Population Tubulin-Different-Phenotype (%): 10% and 6%
  Total Cell Count: 233 and 156
[5]
  Population Apoptotic (%): 89% and 76%
  Population Fragmented Nuclei (%): 15% and 13%
  Population Healthy Nuclei (%): 70% and 68%
  Population Hoechst High Intensity Objects (%): 3%
  Population Membrane Permeable-Phenotype (%): 6% and 3%
  Population Mitochondria Different-Phenotype (%): 4% and 2%
  Population Mitotic Cells (%): 10% and 23%
  Population Normal (%): 96%
  Population Pyknosed Nuclei (%): 14% and 18%
  Population Tubulin-Different-Phenotype (%): 4% and 2%
  Total Cell Count: 416 and 148
[6]
  Population Apoptotic (%): 78% and 95%
  Population Fragmented Nuclei (%): 22% and 13%
  Population Healthy Nuclei (%): 59% and 75%
  Population Hoechst High Intensity Objects (%): 4% and 2%
  Population Membrane Permeable-Phenotype (%): 15% and 10%
  Population Mitochondria Different-Phenotype (%): 7% and 12%
  Population Normal (%): 95% and 97%
  Population Pyknosed Nuclei (%): 17% and 11%
  Population Tubulin-Different-Phenotype (%): 6% and 4%
  Total Cell Count: 302 and 201
